Test results: ChEMBL document CHEMBL3044705, “Synthesis and insecticidal activity of an oxabicyclolactone and novel pyrethroids” (2012)

Columns and labels:
Format in all cases: functional
Sitophilus zeamais [1] = test: Insecticidal activity against Sitophilus zeamais assessed as mortality at 50 ug applied on thoracic tergite at 25 +/- 0.5 degC and 75 +/- 5 % RH without food for 24 hr
Method in brief: (§1)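 Topical contact assay. Dose was expressed per mg of insect body weight: 5 μg/mg for P. americana, 10 µg/mg for A. monuste orseis, and 50 μg/mg for A. obtectus and S. zeamais. The acetone control received solvent only. Insects were held in Petri dishes in an incubator with a 12 h photoperiod. Dead and motionless insects were both counted as dead. Mean percent mortality was compared by Tukey test at the 0.05 level.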

Acanthoscelides obtectus [2] = test: Insecticidal activity against Acanthoscelides obtectus assessed as mortality at 50 ug applied on thoracic tergite at 25 +/- 0.5 degC and 75 +/- 5 % RH without food for 12 hr; method in brief: as §1
Ascia monuste [3] = test: Insecticidal activity against Ascia monuste orseis assessed as mortality at 10 ug applied on thoracic tergite at 25 +/- 0.5 degC and 75 +/- 5 % RH with food for 12 hr; method in brief: as §1
Periplaneta americana [4] = test: Insecticidal activity against second-instar nymph Periplaneta americana (American cockroach) assessed as mortality at 5 ug applied on thoracic tergite at 25 +/- 0.5 degC and 75 +/- 5 % RH with food for 24 hr; method in brief: as §1
Sitophilus zeamais [5] = test: Insecticidal activity against Sitophilus zeamais assessed as mortality at 50 ug applied on thoracic tergite at 25 +/- 0.5 degC and 75 +/- 5 % RH without food for 12 hr; method in brief: as §1
Ascia monuste [6] = test: Insecticidal activity against Ascia monuste orseis assessed as mortality at 10 ug applied on thoracic tergite at 25 +/- 0.5 degC and 75 +/- 5 % RH with food for 24 hr; method in brief: as §1
Periplaneta americana [7] = test: Insecticidal activity against second-instar nymph Periplaneta americana (American cockroach) assessed as mortality at 5 ug applied on thoracic tergite at 25 +/- 0.5 degC and 75 +/- 5 % RH with food for 12 hr; method in brief: as §1
Acanthoscelides obtectus [8] = test: Insecticidal activity against Acanthoscelides obtectus assessed as mortality at 50 ug applied on thoracic tergite at 25 +/- 0.5 degC and 75 +/- 5 % RH without food for 24 hr; method in brief: as §1

Compound	mortality (Sitophilus zeamais [1]) [%]	mortality (Acanthoscelides obtectus [2]) [%]	mortality (Ascia monuste [3]) [%]	mortality (Periplaneta americana [4]) [%]	mortality (Sitophilus zeamais [5]) [%]	mortality (Ascia monuste [6]) [%]	mortality (Periplaneta americana [7]) [%]	mortality (Acanthoscelides obtectus [8]) [%]
COC(=O)[C@H]1[C@H](C=Cc2ccccc2OC)C1(C)C	95	87.5	62.5	100	95	95	100	95
COC(=O)[C@@H]1[C@@H](C=O)C1(C)C	45	90	50	71	42.5	67.5	67	97.5
CC1(C)C2COC(=O)C21 (stereo not given)	90	100	100	100	85	100	100	100
COC(=O)[C@H]1[C@H](C=Cc2cccc(OC)c2)C1(C)C	97.5	82.5	75		92.5	95	92	92.5
CCOc1ccc(C=C[C@H]2[C@H](C(=O)OC)C2(C)C)cc1	100	97.5	75		97.5	92.5	75	97.5
COC(=O)[C@H]1[C@H](C=Cc2ccccc2Cl)C1(C)C (mixture of isomers)	90	97.5	100	67	82.5	100	67	97.5
CC1(C)C(C=C(Cl)Cl)C1C(=O)OCc1cccc(Oc2ccccc2)c1 (stereo not given) [PERMETHRIN]	90	100	100	97.5	85.5	100	87.5	100
COC(=O)[C@H]1[C@H](C=Cc2c(F)c(F)c(F)c(F)c2F)C1(C)C	100	100	100	100	97.5	100	100	100
COC(=O)[C@H]1[C@H](C=O)C1(C)C	47.5	100	27.5	96	45	47.5	79.33	100
